Laboratory results from ChEMBL document CHEMBL1135489, “Structurally simple trichostatin A-like straight chain hydroxamates as potent histone deacetylase inhibitors” (J Med Chem, 2002).
pIC50: −log10 of the molar value.

How the values were obtained:
Histone deacetylase 1 = Histone deacetylase 1 (Homo sapiens, UniProt Q13547); assay: Inhibition against partially purified human histone deacetylase 1 (HDAC-1)
MDA-MB-231 = assay: Inhibitory concentration required to reduce MDAmb 231 tumor cell growth by 50% in MTT assay; assay type: functional, cell-based; settings: Homo sapiens
In short: (§1)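 Compound dilution series added to plated cells, 72 h at 37 °C, 5% CO2. MTT then added at 0.5 mg/mL final for 4 h. Solubilization buffer (50% DMF, 20% SDS, pH 4.7) added, incubated overnight, read at 570 with 630 reference. OD converted to cell number from each line's standard growth curve.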

MCF7 = assay: Inhibitory concentration required to reduce MCF-7 tumor cell growth by 50% in MTT assay; assay type: functional, cell-based; settings: Homo sapiens; in short: as §1
DU-145 = assay: Inhibitory concentration required to reduce DU145 tumor cell growth by 50% in MTT assay; assay type: functional, cell-based; settings: Homo sapiens; in short: as §1
HCT-116 = assay: Inhibitory concentration required to reduce HCT 116 tumor cell growth by 50% in MTT assay; assay type: functional, cell-based; settings: Homo sapiens; in short: as §1
NCI-H446 = assay: Inhibitory concentration required to reduce H446 tumor cell growth by 50% in MTT assay; assay type: functional, cell-based; settings: Homo sapiens; in short: as §1
T-24 = assay: Inhibitory concentration required to reduce T24 tumor cell growth by 50% in MTT assay; assay type: functional, cell-based; settings: Homo sapiens; in short: as §1
A549 = assay: Inhibitory concentration required to reduce A549 tumor cell growth by 50% in MTT assay; assay type: functional, cell-based; settings: Homo sapiens; in short: as §1
SW48 = assay: Inhibitory concentration required to reduce SW48 tumor cell growth by 50% in MTT assay; assay type: functional, cell-based; settings: Homo sapiens; in short: as §1
HMEC = assay: Inhibitory concentration required to reduce normal human epithelial cell line (HMEC), growth by 50% in MTT assay; assay type: functional, cell-based; in short: as §1

Sequence of Histone deacetylase 1 (Q13547 whole entry): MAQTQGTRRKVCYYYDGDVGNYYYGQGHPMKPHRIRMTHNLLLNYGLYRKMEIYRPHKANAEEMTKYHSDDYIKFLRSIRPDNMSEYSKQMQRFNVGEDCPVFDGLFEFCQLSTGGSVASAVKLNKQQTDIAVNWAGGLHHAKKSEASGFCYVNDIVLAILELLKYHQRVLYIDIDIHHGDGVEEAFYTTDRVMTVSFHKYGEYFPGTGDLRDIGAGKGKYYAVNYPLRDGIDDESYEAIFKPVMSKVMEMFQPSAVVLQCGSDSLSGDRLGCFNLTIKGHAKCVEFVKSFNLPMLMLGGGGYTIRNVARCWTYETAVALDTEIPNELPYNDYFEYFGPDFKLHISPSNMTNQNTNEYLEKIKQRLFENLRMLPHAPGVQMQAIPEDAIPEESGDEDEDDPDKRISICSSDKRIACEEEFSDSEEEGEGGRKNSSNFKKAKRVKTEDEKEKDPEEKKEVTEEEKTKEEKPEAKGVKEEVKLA

Row | pIC50 (Histone deacetylase 1) | pIC50 (MDA-MB-231) | pIC50 (MCF7) | pIC50 (DU-145) | pIC50 (HCT-116) | pIC50 (NCI-H446) | pIC50 (A549) | pIC50 (SW48) | Compound | pIC50 (T-24) | pIC50 (HMEC)
1 | 8.22 | – | – | – | – | – | – | – | O=C(CCCCC/C=C/c1ccc2ccccc2c1)NO | – | –
2 | – | 7.05 | 7.00 | 6.70 | > 7.30 | 7.10 | 6.80 | 7.00 | CC(/C=C/C(=O)NO)=C\[C@@H](C)C(=O)c1ccc(N(C)C)cc1 [TRICHOSTATIN] | 6.82 | 5.80
3 | 6.82 | – | – | – | – | – | – | – | O=C(CCCCCCC(=O)c1cccnc1)NO | – | –
4 | 8.35 | 6.10 | 5.70 | 5.26 | 5.40 | 6.00 | 5.30 | 5.60 | O=C(CCCCCCC(=O)c1ccc(N2CCN(c3ccccc3)CC2)cc1)NO | 5.15 | < 4.70
5 | 7.35 | – | – | – | – | – | – | – | O=C(CCCCCCC(=O)c1ccc(C(F)(F)F)cc1)NO | – | –
6 | 7.60 | – | – | – | – | – | – | – | O=C(CCCCCCCc1ccc2ccccc2c1)NO | – | –
